The source of these data is ChEMBL document CHEMBL2385038, “Bioactive dibenzocyclooctadiene lignans from the stems of Schisandra neglecta” (J Nat Prod, 2013).

What is called IC50 is the concentration needed to halve the response being measured. A lower IC50 goes with inhibition by little substance. By EC50 is commonly meant the concentration needed to bring the measured effect to its halfway point. Broadly, the CC50 is the concentration giving 50% cytotoxicity. Lower therefore signals greater toxicity to the cells.

Data set [1] deals with MCF7. Nature of the data set: Cytotoxicity against human MCF7 cells after 3 days by MTT assay. The format is functional, cell-based. The note with it: MCF7, 72 h. The gist of the method:
(§1)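 MTT viability assay on NB4 (acute promyelocytic leukemia), A549 (lung adenocarcinoma), SHSY5Y (neuroblastoma), PC3 (prostate) and MCF7 (breast adenocarcinoma) cells, reported as IC50. Paclitaxel was the positive control. Performed in triplicate.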
On the technique in general: Tetrazolium dyes change colour on reduction, which living cells bring about.

Data set [2] relates to PC-3. The experiment in a line: Cytotoxicity against human PC3 cells after 3 days by MTT assay. The format is functional, cell-based. The note with it: PC-3, 72 h. Summed up: as §1
Data set [3] relates to A549. The experiment in a line: Cytotoxicity against human A549 cells after 3 days by MTT assay. The format is functional, cell-based. The note with it: A549, 72 h. The gist of the method:
as §1

Data set [4] is described as follows: Cytotoxicity against human SH-SY5Y cells after 3 days by MTT assay. The format is functional, cell-based. The note with it: 72 h. The gist of the method:
as §1

Data set [5] is described as follows: Therapeutic index, ratio of CC50 for human C8166 cells to EC50 for HIV-1 3B. Type of data set: cell-based. The note with it: read-out: Ratio CC50/EC50.
In data set [6] the test system is NB-4. The experiment in a line: Cytotoxicity against human NB4 cells after 3 days by MTT assay. The format is functional, cell-based. The note with it: NB-4, 72 h. Summed up:
as §1

Data set [7] concerns Human immunodeficiency virus 1. Nature of the data set: Antiviral activity against HIV-1 3B infected in human C8166 cells assessed as inhibition of virus-induced cytopathic effect after 3 days by Syncytia Assay. Type of data set: functional, organism-based. The note with it: Human immunodeficiency virus 1, 3B, C8166, 72 h. The gist of the method:
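Inhibition of HIV-1-induced cytopathic effect in C8166 cells, expressed as EC50. Azidothymidine (AZT) served as the positive control. Performed in triplicate.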
For orientation: Damage to the host cells serves as the signal in cytopathic effect assays.

Data set [8] is described as follows: Cytotoxicity against human C8166 cells after 3 days by MTT assay. Type of data set: cell-based. Summed up: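 Viability of uninfected C8166 cells was measured by MTT to give CC50, alongside the anti-HIV-1 assay. Performed in triplicate.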

Consider `COc1c(O)cc2c(c1OC)-c1c(cc3c(c1OC)OCO3)[C@H](OC(=O)C(C)C)[C@H](C)[C@H](C)C2`, for which the 50% inhibitory concentration (IC50) in data set [1], in data set [2], in data set [3], in data set [4] and in data set [6] was greater than 10 µM in each case. Moreover, in data set [5], the selectivity ratio amounted to 18.1. Moreover, the EC50 in data set [7] is 8.2 µM. This compound also came in with a CC50 at 72 h in data set [8] of 149 µM.

Take `COc1c(OC)c(C(=O)O)c2c(c1OC)-c1c(cc3c(c1OC)OCO3)[C@H](O)[C@H](C)[C@H](C)C2`: the IC50 in data set [1] was 7.4 µM; in data set [2], greater than 10 µM; in data set [3], 6.8 µM; in data set [4], greater than 10 µM; in data set [6], greater than 10 µM. Moreover, the selectivity ratio in data set [5] amounted to 40.3. The EC50 in data set [7] came out at 2.2 µM. This compound had a CC50 at 72 h in data set [8] of 86.7 µM.

On to `COc1c(O)c(C(=O)O)c2c(c1OC)-c1c(cc3c(c1OC)OCO3)[C@H](O)[C@H](C)[C@H](C)C2`, for which the IC50 is greater than 10 µM in data set [1]; 9.2 µM in data set [2]; 5.9 µM in data set [3]; greater than 10 µM in data set [4]; greater than 10 µM in data set [6]. The selectivity ratio in data set [5] is 55.3. Besides, in data set [7], the EC50 was determined as 1.4 µM. Moreover, the midpoint of cytotoxicity in data set [8], the CC50 at 72 h, lay at 75.2 µM.

Consider `COc1c2c(cc(CC(C)=O)c1-c1c(CC(C)=O)cc3c(c1OC)OCO3)OCO2`, for which the IC50 in data set [1] is greater than 10 µM; in data set [2] it was greater than 10 µM; in data set [3], greater than 6.5 µM; in data set [4], 8.2 µM; in data set [6], 7.3 µM. Also, the selectivity ratio in data set [5] was found to be 14.1. Further, the EC50 in data set [7] turned out to be 3.9 µM. Further, the CC50 at 72 h in data set [8] turned out to be 54.5 µM.

On to `COc1cc(CC(C)=O)c(-c2c(CC(C)=O)cc(OC)c(OC)c2O)c(O)c1OC`, for which the IC50 in data set [1] turned out to be 7.8 µM; in data set [2] it was 5.1 µM; in data set [3], 8.6 µM; in data set [4], 3.3 µM; in data set [6] it was 2.9 µM. Further, the selectivity ratio in data set [5] turned out to be 9.2. Besides, the EC50 in data set [7] was 4.2 µM. This compound showed a cytotoxic concentration (CC50) at 72 h in data set [8] of 38.8 µM.

As for `COc1cc2c(c(OC)c1OC)-c1c(cc(OC)c(OC)c1OC)[C@H](OCC(C)C)[C@@H](C)[C@@H](C)C2`, the IC50 in data set [1], in data set [2], in data set [3], in data set [4] and in data set [6] was greater than 10 µM in each case. The selectivity ratio in data set [5] was greater than 33.7. In data set [7], the EC50 is 5.9 µM. In data set [8], this compound gave a half-maximal cytotoxic concentration (CC50) at 72 h greater than 200 µM.

As for `COc1cc2c(c(OC)c1OC)-c1c(cc(O)c(OC)c1OC)[C@H](OCC(C)C)[C@@H](C)[C@@H](C)C2`, the concentration for half-maximal inhibition (IC50) in data set [1], in data set [2], in data set [3], in data set [4] and in data set [6] was greater than 10 µM in each case. Moreover, the selectivity ratio in data set [5] was greater than 58. Moreover, in data set [7], the half-maximal effective concentration (EC50) amounted to 3.5 µM. The compound further came in with a CC50 at 72 h in data set [8] greater than 200 µM.

Regarding `COc1cc2c(c(OC)c1OC)-c1c(cc(O)c(OC)c1OC)C[C@H](C)[C@@](C)(O)C2`, the selectivity ratio in data set [5] stood at 15.1. For the same compound, the concentration for a half-maximal effect (EC50) in data set [7] turned out to be 8.2 µM. In data set [8], this compound gave a 50% cytotoxic concentration (CC50) at 72 h of 124 µM.

With `C/C=C(/C)C(=O)O[C@H]1c2cc(OC)c(OC)c(OC)c2-c2c(cc(OC)c(OC)c2OC)C[C@H](C)[C@]1(C)O`, the half-maximal inhibitory concentration (IC50) is greater than 10 µM in data set [1]; greater than 10 µM in data set [2]; greater than 10 µM in data set [3]; 7.8 µM in data set [4]; greater than 10 µM in data set [6]. Further, the selectivity ratio in data set [5] turned out to be 7.4. In data set [7], the EC50 stood at 11.5 µM. Further, it took 84.7 µM to reach half-maximal cytotoxicity in data set [8] (CC50 at 72 h).

For `COc1cc2c(c(O)c1OC)-c1c(cc(OC)c(OC)c1OC)[C@H](OC(=O)c1ccccc1)[C@@H](C)[C@@](C)(O)[C@H]2OC(C)=O`, the IC50 in data set [1] is 9.7 µM; in data set [2], greater than 10 µM; in data set [3], greater than 10 µM; in data set [4], greater than 10 µM; in data set [6] it was 7.4 µM. In data set [5], the selectivity ratio was determined as 17.8. In addition, the EC50 in data set [7] is 8.3 µM. Further, the cytotoxic concentration (CC50) at 72 h in data set [8] was 147 µM.

As to `COc1cc2c(c(OC)c1OC)-c1c3cc4c(c1OC[C@@H](C)[C@@](C)(O)C(=O)O[C@@H]2[C@@](C)(O)[C@@H](C)C3)OCO4`, the selectivity ratio in data set [5] came out at 18.9. Besides, the EC50 in data set [7] came to 9.8 µM. The half-maximal cytotoxic concentration (CC50) at 72 h in data set [8] came out at 186 µM.

Consider `COc1cc2c(c(O)c1OC)-c1c(cc3c(c1OC)OCO3)C[C@H](C)[C@H](C)C2` (racemic), for which the IC50 in data set [1], in data set [2], in data set [3], in data set [4] and in data set [6] was greater than 10 µM in each case.

Regarding `COc1cc2c(c(OC)c1OC)-c1c(cc3c(c1OC)OCO3)[C@H](OC(=O)C=C(C)C)[C@@](C)(O)[C@@H](C)C2` [GOMISIN F], the IC50 in data set [1], in data set [2], in data set [3], in data set [4] and in data set [6] was greater than 10 µM in each case. Also, the selectivity ratio in data set [5] is 7.5. For the same compound, the 50% effective concentration (EC50) in data set [7] is 8.3 µM. In data set [8], the CC50 at 72 h was 61.9 µM.

Turning to `C/C=C(/C)C(=O)O[C@H]1c2cc(OC)c(OC)c(OC)c2-c2c(cc3c(c2OC)OCO3)[C@H](OC(C)=O)[C@H](C)[C@@H]1C` [INTERIOTHERIN C], the concentration for half-maximal inhibition (IC50) in data set [1], in data set [2], in data set [3], in data set [4] and in data set [6] was greater than 10 µM throughout.

Take `COc1cc2c(c(OC)c1OC)-c1c(cc3c(c1OC)OCO3)[C@H](O)[C@H](C)[C@H](C)C2` [ISOGOMISIN O]: the IC50 in data set [1], in data set [2], in data set [3], in data set [4] and in data set [6] was greater than 10 µM in each case.

For `COc1c(O)cc2c(c1OC)-c1c(cc(O)c(OC)c1OC)[C@H](OCc1ccccc1)[C@@H](C)[C@@H](C)C2` [MARLIGNAN G], the IC50 in data set [1] is greater than 10 µM; in data set [2] it was 9.5 µM; in data set [3], 8.6 µM; in data set [4], greater than 10 µM; in data set [6], greater than 10 µM.

Regarding `CC(=O)O[C@H]1C(=O)[C@@]2(C)[C@H]([C@H](OC(=O)c3ccccc3)[C@]3(O)C[C@H](OC(=O)[C@H](O)[C@@H](NC(=O)c4ccccc4)c4ccccc4)C(C)=C1C3(C)C)[C@]1(OC(C)=O)CO[C@@H]1C[C@@H]2O` [PACLITAXEL], the 50% inhibitory concentration (IC50) in data set [3] worked out at 0.02 µM; in data set [4], 0.2 µM; in data set [6], 0.03 µM.

Regarding `COc1cc2c(c(OC)c1OC)-c1c(cc3c(c1OC)OCO3)C[C@H](C)[C@H](C)[C@H]2OC(C)=O` [RUBSCHISANTHERIN], the IC50 in data set [1], in data set [2], in data set [3], in data set [4] and in data set [6] was greater than 10 µM each time. Besides, the selectivity ratio in data set [5] was 18.2. In addition, the 50% effective concentration (EC50) in data set [7] is 4.7 µM. For the same compound, it took 85.2 µM to reach half-maximal cytotoxicity in data set [8] (CC50 at 72 h).

As for `COc1cc(CO)c(-c2c(C[C@H](C)C(C)=O)cc3c(c2OC)OCO3)c(OC)c1OC` [SCHISPHENONE], the 50% inhibitory concentration (IC50) was greater than 10 µM in data set [1]; 8.9 µM in data set [2]; greater than 10 µM in data set [3]; greater than 10 µM in data set [4]; greater than 10 µM in data set [6]. Further, the selectivity ratio in data set [5] is 12.3. In data set [7], the half-maximal effective concentration (EC50) came to 12.7 µM. Besides, in data set [8], the CC50 at 72 h was found to be 156 µM.

In the case of `Cc1cn([C@H]2C[C@H](N=[N+]=[N-])[C@@H](CO)O2)c(=O)[nH]c1=O` [ZIDOVUDINE], in data set [7], the EC50 was 0.034 µM. This compound also displayed a CC50 at 72 h in data set [8] greater than 200 µM.
